Measurements reported in ChEMBL document CHEMBL3259690, “Synthesis, structure-activity relationships, and biological studies of chromenochalcones as potential antileishmanial agents” (J Med Chem, 2014).
Activity calls are given as the source filed them. No cut-off for these calls is given here.

Legend:
[1] = Stability of the compound in simulated gastric fluid at 10 uM by HPLC-UV analysis; assay type: physicochemical; details: simulated gi fluid
Method in brief: (§1)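 Simulated gastric and intestinal fluids made to USP specifications. Compound at 10 μM incubated in SGF sampled at 0, 15, 30 and 60 min, and in SIF at 0, 30, 60, 90 and 120 min. Mean ± SEM.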

[2] = Tmax in Syrian golden hamster at 100 mg/kg, po administered via gavage as single dose by HPLC-UV analysis; assay type: ADME, organism-based, Mesocricetus auratus; parameters: dose 100 mg/kg, route oral; details: in vivo
Method in brief: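 Male Syrian golden hamsters (100 ± 15 g) given a single oral dose of 100 mg/kg. Plasma stored at −70 °C and assayed by HPLC-UV. Concentration–time profiles analysed non-compartmentally; values mean ± SD.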

Leishmania donovani [3] = assay: Induction of apoptosis in Leishmania donovani MHOM/IN/80/Dd8 promastigotes assessed as drop in mitochondrial membrane potential at 0.78 uM after 72 hrs by JC-1 dye based flow cytometry (reference value: 5.87%); assay type: functional
Leishmania donovani [4] = assay: Induction of apoptosis in Leishmania donovani MHOM/IN/80/Dd8 promastigotes assessed as drop in mitochondrial membrane potential at 0.78 uM after 12 hrs by JC-1 dye based flow cytometry (reference value: 5.87%); assay type: functional
[5] = Stability of the compound in simulated intestinal fluid assessed as compound degradation at 10 uM by HPLC-UV analysis; assay type: physicochemical; details: read-out: Drug degradation; method in brief: as §1
Leishmania donovani [6] = assay: Antileishmanial activity against Leishmania donovani MHOM/IN/80/Dd8 amastigotes infected in syrian golden hamster assessed as decrease in parasite count in spleen at 100 mg/kg/day, po for 5 days measured on day 7 after last dose administration by giemsa staining; assay type: functional; details: MHOM/IN/80/Dd8, Spleen
Method in brief: (§2)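 Golden hamsters of either sex infected intracardially with 1 × 10⁷ L. donovani Dd8 amastigotes. After 15−20 days, pretreatment spleen biopsy; animals with +1 grade infection (5−10 amastigotes/100 spleen cell nuclei) used, 5−6 per compound. Aqueous suspensions dosed IP or PO for 5−10 consecutive days starting 2 days after biopsy. Splenic biopsies on day 7 and 28 after last dose, Giemsa counts; PI = 100 − [(ANAT×100)/(INAT×TIUC)].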

Leishmania donovani [7] = assay: Antileishmanial activity against extracellular promastigote form of Leishmania donovani MHOM/IN/80/Dd8 expressing firefly luciferase gene assessed as inhibition of parasitic multiplication at 25 uM after 96 hrs by luminescence analysis; assay type: functional; details: MHOM/IN/80/Dd8, 96 h
Method in brief: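 Late-log luciferase-expressing Dd8 promastigotes, 5 × 10⁵/mL in complete M-199, incubated with compound at 24 °C for 96 h. Aliquot mixed with Steady Glo and luminescence read as RLU. Inhibition of multiplication taken from luciferase signal of treated versus untreated parasites.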

Leishmania donovani [8] = assay: Induction of necrosis in Leishmania donovani MHOM/IN/80/Dd8 promastigotes at 0.78 uM after 72 hrs by Annexin V-FITC/propidium iodide staining based flow cytometry; assay type: functional, organism-based
Syrian golden hamster = assay: Toxicity in Syrian golden hamster at 100 mg/kg, po administered via gavage as single dose; assay type: organism-based, Mesocricetus auratus; parameters: dose 100 mg/kg, route oral; details: in vivo
J774.A1 = assay: Decrease in TGF-beta production in mouse J774A1 cells infected with Leishmania donovani at IC50 concentration after 24 hrs by sandwich ELISA relative to control; assay type: functional
Method in brief: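 J774A.1 macrophages (1 × 10⁶) infected with Leishmania at 1:10, treated in 6-well plates at the compound's IC₅₀ concentration, 37 °C, CO₂. Supernatants from normal, infected-untreated and infected-treated cells collected after 24 h. IL-12, TNF-α, IL-10 and TGF-β measured by sandwich ELISA at 450 nm, in pg/mL. Two independent experiments in duplicate, mean ± SD; Student's t test against infected control.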

Leishmania donovani [9] = assay: Antileishmanial activity against intracellular amastigote form of Leishmania donovani MHOM/IN/80/Dd8 expressing luciferase gene infected in mouse J774A1 cells after 72 hrs by luminescence analysis; assay type: functional, organism-based; details: MHOM/IN/80/Dd8, J774.A1, 72 h
Method in brief: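 J774A.1 macrophages (4 × 10⁴/mL, RPMI-1640 + 10% HIFBS, 37 °C, 5% CO₂), after 24 h infected with stationary-phase luciferase promastigotes (4 × 10⁵/mL). Free parasites washed off after 24 h. Compound added at up to 7 dilutions from 40 μM for 72 h. Luminescence read after Steady Glo in PBS. IC₅₀ from four-parameter Hill fit; at least duplicate measurements.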

[10] = Cytotoxicity against African green monkey Vero cells after 72 hrs by MTT assay; assay type: cell-based; details: chlorocebus sabaeus
Method in brief: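 Vero cells at 1 × 10⁵/mL exposed to seven concentrations from 400 μM at 37 °C, 5% CO₂, for 72 h. MTT (5 mg/mL) added for 2 h at 37 °C, formazan dissolved in DMSO, absorbance read at 544 nm. CC₅₀ estimated by the Huber and Koella method; at least duplicate measurements.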

Leishmania donovani [11] = assay: Antileishmanial activity against Leishmania donovani MHOM/IN/80/Dd8 amastigotes infected in syrian golden hamster assessed as decrease in parasite count in spleen at 50 mg/kg/day, po for 5 days measured on day 7 after last dose administration by giemsa staining; assay type: functional; details: MHOM/IN/80/Dd8, Spleen; method in brief: as §2

In the case of `CC(C)=CCCC1(C)C=Cc2c(ccc(C(=O)/C=C/c3cccnc3)c2O)O1` (stereo not drawn), the Stability [1] is reported as “Stable”, the Tmax [2] is reported as 37.5 min and the Activity (Leishmania donovani [3]) is reported as 69.59%. It also gave an Activity (Leishmania donovani [4]) of 17.46%, a degraded at 10 µM [5] of 30% and an inhibition in vivo at 100 mg/kg/day (Leishmania donovani [6]) of 84.7%. The inhibition at 25 µM (Leishmania donovani [7]) was 99.8%, the Activity (Leishmania donovani [8]) was “inactive” and the Activity (Syrian golden hamster) was “Non-toxic”. The “fold change (FC)” value (J774.A1) was 4.08, the IC50 (Leishmania donovani [9]) was 5.4 µM and the CC50 at 72 h [10] was 40.7 µM. The inhibition in vivo at 50 mg/kg/day (Leishmania donovani [11]) was 49%.
